We go through 6 compounds from ChEMBL document CHEMBL1121480, “Conversion of ergolines to hexahydro- and octahydrobenzo[f]quinolines (depyrroloergolines)” (1980).

For the first assay, the system named is Rattus norvegicus. In words: Evaluated for the prolactin inhibition at the dose 50 ug/kg administered intraperitoneally. It is filed as functional. Conditions: ip. The essentials: (§1)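 Reserpinized male rats given 50 μg/kg ip; serum prolactin (ng/mL) measured by the method of Clemens et al. against vehicle controls; % inhibition from treated vs control means; mean ± SEM of 10 rats; significance versus control.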
In general, inhibition in vivo refers to the relative decrease from the control value, in per cent. On to `CCCN1C[C@H](CSC)C[C@@H]2c3ccccc3CC[C@H]21.O=C(O)C(=O)O` [DEPYRROLO PERGOLIDE], for which the inhibition in vivo at 0.05 mg/kg was 35%.

For `CCCN1C[C@H](CSC)C[C@@H]2c3cccc4[nH]cc(c34)C[C@H]21` [PERGOLIDE], the inhibition in vivo at 0.05 mg/kg was 95%.

Turning to `CC1=C[C@@H]2c3cccc4[nH]cc(c34)C[C@H]2N(C)C1` [AGROCLAVINE], the inhibition in vivo at 0.05 mg/kg stood at 63%.

As for `C[C@@H](CO)NC(=O)[C@@H]1C=C2c3cccc4[nH]cc(c34)C[C@H]2N(C)C1.O=C(O)/C=C\C(=O)O` [ERGONOVINE MALEATE], the inhibition in vivo at 0.05 mg/kg worked out at 36%.

In the case of `CC1=C[C@@H]2c3ccccc3CC[C@H]2N(C)C1.O=C(O)C(=O)O` [DEPYRROLO AGROCLAVINE], the inhibition in vivo at 0.05 mg/kg was determined as 9%.

As for `C[C@@H](CO)NC(=O)C1C=C2c3ccccc3CC[C@H]2N(C)C1` (some centres undefined) [DEPYRROLO ERGONOVINE], the inhibition in vivo at 0.05 mg/kg was -24%.

In another assay the test system is Rattus norvegicus. Description: Evaluated for the prolactin inhibition at the dose 50 ug/kg administered intraperitoneally (treatment). It is filed as functional.
Conditions: not given
The essentials:
as §1
In turn, `CCCN1C[C@H](CSC)C[C@@H]2c3ccccc3CC[C@H]21.O=C(O)C(=O)O` [DEPYRROLO PERGOLIDE] registered a serum prolactin level of 11.6 ng/mL.

`CCCN1C[C@H](CSC)C[C@@H]2c3cccc4[nH]cc(c34)C[C@H]21` [PERGOLIDE] showed a serum prolactin level of 1.6 ng/mL.

`CC1=C[C@@H]2c3cccc4[nH]cc(c34)C[C@H]2N(C)C1` [AGROCLAVINE] displayed a serum prolactin level of 11.7 ng/mL.

Compound `C[C@@H](CO)NC(=O)[C@@H]1C=C2c3cccc4[nH]cc(c34)C[C@H]2N(C)C1.O=C(O)/C=C\C(=O)O` [ERGONOVINE MALEATE] gave a serum prolactin level of 11.7 ng/mL.

In the case of `CC1=C[C@@H]2c3ccccc3CC[C@H]2N(C)C1.O=C(O)C(=O)O` [DEPYRROLO AGROCLAVINE], the serum prolactin level was determined as 35.2 ng/mL.

`C[C@@H](CO)NC(=O)C1C=C2c3ccccc3CC[C@H]2N(C)C1` (some centres undefined) [DEPYRROLO ERGONOVINE] came in with a serum prolactin level of 28.4 ng/mL.

The test system of another assay is Rattus norvegicus. Description: Evaluated for the Average turns per first 15 minutes after administration of 1 mg/kg intraperitoneally. It is filed as functional. Conditions: route intraperitoneal.
As for `CCCN1C[C@H](CSC)C[C@@H]2c3ccccc3CC[C@H]21.O=C(O)C(=O)O` [DEPYRROLO PERGOLIDE], the “Average turns/first 15 min” value was 48.

As for `CCCN1C[C@H](CSC)C[C@@H]2c3cccc4[nH]cc(c34)C[C@H]21` [PERGOLIDE], the “Average turns/first 15 min” value came to 102.

Turning to `CC1=C[C@@H]2c3cccc4[nH]cc(c34)C[C@H]2N(C)C1` [AGROCLAVINE], the “Average turns/first 15 min” value is reported as 95.

With `C[C@@H](CO)NC(=O)[C@@H]1C=C2c3cccc4[nH]cc(c34)C[C@H]2N(C)C1.O=C(O)/C=C\C(=O)O` [ERGONOVINE MALEATE], the “Average turns/first 15 min” value is listed as 0.

In the case of `CC1=C[C@@H]2c3ccccc3CC[C@H]2N(C)C1.O=C(O)C(=O)O` [DEPYRROLO AGROCLAVINE], the “Average turns/first 15 min” value is 0.

Regarding `C[C@@H](CO)NC(=O)C1C=C2c3ccccc3CC[C@H]2N(C)C1` (some centres undefined) [DEPYRROLO ERGONOVINE], the “Average turns/first 15 min” value came to 0.

In a further assay the test system is Rattus norvegicus. Description: Evaluated for the rat turning after administration of 1 mg/kg intraperitoneally. It is filed as functional. The settings on record: route intraperitoneal.
`CCCN1C[C@H](CSC)C[C@@H]2c3ccccc3CC[C@H]21.O=C(O)C(=O)O` [DEPYRROLO PERGOLIDE] came in with a Rat turning of 67%.

As to `CCCN1C[C@H](CSC)C[C@@H]2c3cccc4[nH]cc(c34)C[C@H]21` [PERGOLIDE], the Rat turning is recorded as 100%.

Turning to `CC1=C[C@@H]2c3cccc4[nH]cc(c34)C[C@H]2N(C)C1` [AGROCLAVINE], the Rat turning turned out to be 100%.

The compound `C[C@@H](CO)NC(=O)[C@@H]1C=C2c3cccc4[nH]cc(c34)C[C@H]2N(C)C1.O=C(O)/C=C\C(=O)O` [ERGONOVINE MALEATE] gave a Rat turning of 0%.

Compound `CC1=C[C@@H]2c3ccccc3CC[C@H]2N(C)C1.O=C(O)C(=O)O` [DEPYRROLO AGROCLAVINE] displayed a Rat turning of 0%.

Turning to `C[C@@H](CO)NC(=O)C1C=C2c3ccccc3CC[C@H]2N(C)C1` (some centres undefined) [DEPYRROLO ERGONOVINE], the Rat turning was determined as 0%.
